From ChEMBL document CHEMBL3826935, “Synthesis and Pharmacology of (Pyridin-2-yl)methanol Derivatives as Novel and Selective Transient Receptor Potential Vanilloid 3 Antagonists” (J Med Chem, 2016)

Key:
[1] = target: T1, Nuclear receptor subfamily 1 group I member 2 (Homo sapiens, UniProt O75469); assay: Activation of human PXR; assay type: ADME; conditions: human
T1 sequence (O75469 whole entry): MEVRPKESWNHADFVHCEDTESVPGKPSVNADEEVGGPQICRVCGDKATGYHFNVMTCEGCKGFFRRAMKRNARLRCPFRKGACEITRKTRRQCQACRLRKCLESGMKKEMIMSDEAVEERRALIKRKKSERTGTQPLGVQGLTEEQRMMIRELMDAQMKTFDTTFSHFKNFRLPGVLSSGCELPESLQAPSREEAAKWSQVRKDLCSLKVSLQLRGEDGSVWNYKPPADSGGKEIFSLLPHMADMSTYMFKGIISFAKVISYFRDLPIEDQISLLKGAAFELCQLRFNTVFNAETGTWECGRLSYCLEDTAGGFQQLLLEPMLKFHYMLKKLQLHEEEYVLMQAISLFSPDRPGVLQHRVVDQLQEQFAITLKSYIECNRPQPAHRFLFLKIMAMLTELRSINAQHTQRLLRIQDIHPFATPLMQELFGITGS

[2] = target: T2, Transient receptor potential cation channel subfamily V member 3 (Homo sapiens) (UniProt Q8NET8); assay: (§1) Antagonist activity at human TRPV3 expressed in recombinant HEK293 cells assessed as inhibition of 2-APB induced calcium flux by FLIPR analysis; assay type: cell-based
T2 sequence (whole entry): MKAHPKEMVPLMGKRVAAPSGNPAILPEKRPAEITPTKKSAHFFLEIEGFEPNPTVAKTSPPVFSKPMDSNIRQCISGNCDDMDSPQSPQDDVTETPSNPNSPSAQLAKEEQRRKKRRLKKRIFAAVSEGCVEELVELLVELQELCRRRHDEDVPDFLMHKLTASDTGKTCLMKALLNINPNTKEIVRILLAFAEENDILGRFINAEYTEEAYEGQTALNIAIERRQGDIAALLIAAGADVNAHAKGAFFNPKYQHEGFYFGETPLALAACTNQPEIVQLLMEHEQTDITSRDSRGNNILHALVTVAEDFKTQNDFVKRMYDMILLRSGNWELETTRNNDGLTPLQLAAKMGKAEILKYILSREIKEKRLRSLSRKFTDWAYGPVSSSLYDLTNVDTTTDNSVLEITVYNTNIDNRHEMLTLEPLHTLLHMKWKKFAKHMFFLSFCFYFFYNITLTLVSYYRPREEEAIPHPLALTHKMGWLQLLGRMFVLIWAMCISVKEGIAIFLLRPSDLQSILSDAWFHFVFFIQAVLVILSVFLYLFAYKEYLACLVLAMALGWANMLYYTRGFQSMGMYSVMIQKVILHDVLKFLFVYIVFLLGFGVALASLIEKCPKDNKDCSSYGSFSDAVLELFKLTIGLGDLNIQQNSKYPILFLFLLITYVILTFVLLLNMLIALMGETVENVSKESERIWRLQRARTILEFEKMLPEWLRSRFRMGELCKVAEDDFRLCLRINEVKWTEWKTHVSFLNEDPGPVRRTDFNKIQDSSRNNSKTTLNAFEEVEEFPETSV
In short: (§2)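 HEK293 cells stably expressing human TRPV3 (I25V variant), plated the day before in DMEM + 10% FBS at 37 °C, 5% CO2. Calcium 4 dye loaded in Ca/Mg-free HEPES D-PBS pH 7.4 for 1–2 h at room temperature. Compound dilutions added with 3 min baseline, then 2-APB at 60 µM final; Ca2+ flux read 3 min on FLIPR. Kb from at least duplicates, averaged across independent runs.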

[3] = target: T3, Transient receptor potential cation channel subfamily V member 3 (Homo sapiens, UniProt Q8NET8); assay: as §1; assay type: cell-based; in short: as §2
T3 sequence (Q8NET8 whole entry): T2 sequence (whole entry)

[4] = Cmax in rat at 1 mg/kg, iv or 2 mg/kg, po; assay type: ADME, organism-based; conditions: in vivo
In short: (§3)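 Rat pharmacokinetics: iv dose 1 mg/kg; po dose 1 or 2 mg/kg depending on compound. AUC taken over 0–8 h. Unbound parameters calculated using plasma free fraction.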

Liver microsome = assay: Unbound intrinsic clearance in human liver microsomes after 5 hrs by LC-MS/MS analysis; assay type: ADME
In short: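 Microsomal stability run in an automated high-throughput plate format. Intrinsic clearance corrected for nonspecific microsomal binding using measured unbound fraction (fu,mic), reported as unbound Clint in L/h/kg.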

[5] = Oral bioavailability in rat at 2 mg/kg; assay type: ADME, organism-based; conditions: in vivo; in short: as §3
Rattus norvegicus = organism: Rattus norvegicus; assay: Cardiotoxicity in rat assessed as increase in mean arterial pressure; assay type: toxicity, organism-based, Artery; conditions: in vivo
[6] = target: Sodium channel protein type 5 subunit alpha (Homo sapiens, UniProt Q14524); assay: Binding affinity to Nav1.5 (unknown origin) at 10 uM
In short: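 Selectivity screen at 10 µM across CEREP and internal target panels. Readout is percent binding, with 50% as the threshold.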

Sequence of Sodium channel protein type 5 subunit alpha (Q14524 whole entry): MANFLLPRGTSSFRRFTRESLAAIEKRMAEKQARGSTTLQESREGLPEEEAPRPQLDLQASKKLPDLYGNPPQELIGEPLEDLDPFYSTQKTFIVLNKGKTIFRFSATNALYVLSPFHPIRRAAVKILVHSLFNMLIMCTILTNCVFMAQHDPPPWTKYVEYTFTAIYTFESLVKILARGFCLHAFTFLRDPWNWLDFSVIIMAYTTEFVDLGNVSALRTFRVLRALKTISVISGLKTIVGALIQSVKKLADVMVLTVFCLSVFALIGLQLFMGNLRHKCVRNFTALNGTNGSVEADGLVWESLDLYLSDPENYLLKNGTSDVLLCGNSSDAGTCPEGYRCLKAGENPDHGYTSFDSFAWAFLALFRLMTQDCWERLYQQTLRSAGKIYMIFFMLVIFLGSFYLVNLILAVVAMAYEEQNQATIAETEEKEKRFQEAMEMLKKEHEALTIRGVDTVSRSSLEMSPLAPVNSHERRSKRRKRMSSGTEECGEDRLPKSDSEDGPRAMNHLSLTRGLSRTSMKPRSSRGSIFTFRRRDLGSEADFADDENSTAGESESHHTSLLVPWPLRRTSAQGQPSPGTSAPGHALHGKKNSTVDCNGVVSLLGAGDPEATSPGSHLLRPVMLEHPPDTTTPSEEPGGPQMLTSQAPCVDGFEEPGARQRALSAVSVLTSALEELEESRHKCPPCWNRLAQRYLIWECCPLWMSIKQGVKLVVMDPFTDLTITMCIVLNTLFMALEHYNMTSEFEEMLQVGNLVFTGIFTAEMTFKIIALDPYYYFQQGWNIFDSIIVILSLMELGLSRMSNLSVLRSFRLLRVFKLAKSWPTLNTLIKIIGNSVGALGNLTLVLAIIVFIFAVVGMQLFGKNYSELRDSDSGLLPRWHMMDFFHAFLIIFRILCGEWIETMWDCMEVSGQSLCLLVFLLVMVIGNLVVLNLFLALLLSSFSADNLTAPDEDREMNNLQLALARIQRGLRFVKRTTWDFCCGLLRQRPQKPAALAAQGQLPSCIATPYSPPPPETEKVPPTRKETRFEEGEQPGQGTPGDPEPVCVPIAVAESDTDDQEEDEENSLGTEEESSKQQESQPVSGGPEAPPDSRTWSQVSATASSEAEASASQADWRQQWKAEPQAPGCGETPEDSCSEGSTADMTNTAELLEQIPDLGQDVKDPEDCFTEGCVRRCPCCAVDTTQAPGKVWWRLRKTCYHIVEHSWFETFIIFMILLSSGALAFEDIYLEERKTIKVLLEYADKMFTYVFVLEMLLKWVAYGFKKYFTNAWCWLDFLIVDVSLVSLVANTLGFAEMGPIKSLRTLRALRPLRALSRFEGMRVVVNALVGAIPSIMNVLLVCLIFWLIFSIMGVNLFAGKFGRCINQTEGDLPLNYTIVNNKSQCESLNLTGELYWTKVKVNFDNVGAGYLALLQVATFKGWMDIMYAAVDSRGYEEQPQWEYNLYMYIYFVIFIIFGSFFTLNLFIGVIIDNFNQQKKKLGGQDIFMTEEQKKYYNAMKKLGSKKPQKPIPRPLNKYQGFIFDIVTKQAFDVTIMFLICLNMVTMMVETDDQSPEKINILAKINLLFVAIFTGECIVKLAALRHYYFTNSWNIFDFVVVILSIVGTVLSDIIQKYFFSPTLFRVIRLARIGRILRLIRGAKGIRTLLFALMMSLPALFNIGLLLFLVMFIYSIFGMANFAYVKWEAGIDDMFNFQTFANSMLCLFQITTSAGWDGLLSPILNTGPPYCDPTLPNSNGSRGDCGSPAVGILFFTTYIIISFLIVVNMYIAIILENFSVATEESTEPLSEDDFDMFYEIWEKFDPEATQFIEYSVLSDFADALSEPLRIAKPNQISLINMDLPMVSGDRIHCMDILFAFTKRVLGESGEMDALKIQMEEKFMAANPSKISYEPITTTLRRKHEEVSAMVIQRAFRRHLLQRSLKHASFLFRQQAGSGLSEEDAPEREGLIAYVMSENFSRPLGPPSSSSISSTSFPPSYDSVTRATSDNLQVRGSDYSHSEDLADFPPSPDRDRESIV

- Activity [1]: Not Active
- Kb [2]: 560 nM
- IC50 [3]: 930 nM
- Cmax [4]: 190 ng/mL
- CL free (Liver microsome): 33 mL/min/kg
- bioavailability [5]: 26%
SMILES: C[C@]1(O)C[C@](c2cc(C(F)(F)F)ccn2)([C@H](O)c2ccccn2)C1 (mixture of isomers)
- Activity (Rattus norvegicus): Non-toxic
- Activity [6]: < 50%
